# Bioassay records as filed in PubChem.
# FLuc inhib CS: Photinus pyralis luciferase inhibition counter-screen | P08659 | ATPLite firefly luciferase biochemical luminescence, 10 min | inhibition, % at 10 µM | hit rate 1.5% among 200,000 | AID 1006;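 active means inhibition above about 50% when tested at 10 µM, limit read from the data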
# Target sequence (P08659 whole entry, looked up): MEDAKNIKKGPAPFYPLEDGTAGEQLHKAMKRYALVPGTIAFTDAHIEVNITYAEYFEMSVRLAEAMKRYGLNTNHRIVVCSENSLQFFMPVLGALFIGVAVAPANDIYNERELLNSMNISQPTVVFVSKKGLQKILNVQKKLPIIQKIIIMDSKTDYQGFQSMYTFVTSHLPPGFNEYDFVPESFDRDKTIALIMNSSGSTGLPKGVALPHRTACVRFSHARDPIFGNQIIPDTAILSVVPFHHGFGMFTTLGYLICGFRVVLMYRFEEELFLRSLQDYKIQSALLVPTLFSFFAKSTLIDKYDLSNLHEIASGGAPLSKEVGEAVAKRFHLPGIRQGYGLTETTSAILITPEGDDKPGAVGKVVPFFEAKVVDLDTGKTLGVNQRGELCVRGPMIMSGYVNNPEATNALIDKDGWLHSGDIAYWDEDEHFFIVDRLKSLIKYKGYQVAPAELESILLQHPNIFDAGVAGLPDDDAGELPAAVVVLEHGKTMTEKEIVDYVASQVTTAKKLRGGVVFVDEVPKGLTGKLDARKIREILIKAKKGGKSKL
# FLuc act counter: affects firefly luciferase, flagging false hits in luciferase stimulation screens; P08659; ATPlite luciferase biochemical, luminescence, 10 min; 0 = ATP-free wells, 1 = DMSO control; activation factor at 10 µM; 200,000 tested, under 10 active;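 active means luciferase activation factor, scaled between plate controls, of at least 2 with compound at 10 µM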
#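 Assay system: Luciferase/luciferin reagent mix; Medium: PBS as buffer for the ATP substrate; Dosing: test compounds dosed from 2 mM stocks in 100% DMSO; Times: 10 min, room temperature; Signal: luminescence from luciferase reaction; Read-out: luciferase activation; Controls: No-ATP low control, compound-free enzyme-plus-ATP high control.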
# APP 5'UTR act: APP 5'UTR luciferase reporter activation | SH-SY5Y APP 5'UTR luciferase reporter, luminescence; zero percent = DMSO vehicle wells | activation, % at 2 µM | hit rate 1% among 190,000;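 active means activation above a set limit, based on mean plus 3 SD of controls, cut at about 140% in these data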
# NF-kB neuron act: raises NF-kB expression in human neuronal cells. fold change at 12.5 µM. AID 1239. hit rate 1.6% among 190,000. NF-kB reporter expression; hits give high values; in the data active means fold change above about 3.3
# STAT1 activator: STAT1 signaling activation; NIH 3T3 STAT1-luciferase reporter, IFN-gamma, luminescence; 100% = IFN-gamma alone, no compound; activation (% of control), % at 5.5 µM; hit rate 2.6% among 200,000;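 active means activation above the screen-wide mean activation plus 3 SD, cut at about 130% in these data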;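 further: raw ratio to IFN-gamma control signal so 100% means no change and 0% no light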
# * marks the source's active call; other numbers are inactive results; x = no result given. Sampled rows, rich in hits. Any-hit rate of the full collection: about 4.3%.
SMILES,FLuc inhib CS,FLuc act counter,APP 5'UTR act,NF-kB neuron act,STAT1 activator
CCc1ccc2c(c1)C(=O)c1ccccc1C2=O,36,0.6,99,3.5*,120
O=C(Nc1nc2ccccc2[nH]1)c1ccccc1F,96*,0,-1,0.37,30
C/C(=N\Nc1nc2ccccc2s1)c1ccc(Br)s1,1,1,17,1.3,95
CCCn1c(SCc2ccon2)nc2ccccc2c1=O,-10,1.1,-17,1.1,86
CC(C)c1ccc2c(c1)[C@H]1OCC[C@H]1[C@@H](c1cccs1)N2,26,0.7,-86,2,111
CN(Cc1nc(-c2cccs2)no1)CC1COCCO1 (stereo not drawn),3,1,45,2.2,123
Cc1ccc(C(=O)N2CCCC2)cc1S(=O)(=O)Nc1cccc(C)c1C,-9,1.1,-4,0.93,102
COC(=O)c1ccc(/C=C/c2ccc3cccc(OC(C)=O)c3n2)cc1,43,0.6,120,3.7*,101
CC(C)C(NC(=O)c1ccc(C(C)(C)C)cc1)C(=O)Nc1cccc(S(N)(=O)=O)c1 (stereo not drawn),9,0.9,3,1.6,110
COc1ccc(OC)c(Cc2nnc(CCC(=O)NC(C3CC3)C3CC3)o2)c1,-10,1.1,-9,1.3,98
COc1ccc(OC)c(C(=O)c2ccc(C(=O)Nc3cccc4ccccc34)cc2)c1,-4,1,-9,1.4,99
Cc1ccc(NC(=O)c2cc(-c3cccs3)on2)cc1,7,0.9,13,2.4,130*
O=C(c1ccc(F)cc1)C1CCN(S(=O)(=O)c2ccccc2)CC1,-4,1,9,1,101
O=C(Nc1nc2c(s1)CCCC2)C1COc2ccccc2O1 (stereo not drawn),43,0.6,147*,1.9,82
CC(=O)c1ccc(NC(=S)N2CCCC(CO)C2)cc1 (stereo not drawn),52*,0.5,25,2.4,114
CCOC(=O)/C(=C\c1ccc(OC(F)F)cc1)C1=Nn2c(nnc2-c2ccc(Cl)cc2)SC1,-2,1,-34,8.3*,96
COc1ccc(/C=C/C(=O)Nc2ccccc2C(=O)N2CCCC2)cc1,35,0.6,15,1,116
Cc1ccc(/C=N/c2sc(Cc3ccccc3)c(C)c2C(N)=O)o1,-6,1.1,-11,1.1,92
COc1ccc(C(=O)/C=C/Nc2ccc(C)cn2)cc1OC,32,0.7,145*,5.2*,143*
Clc1ccc(-c2nnc(NC3=NCCCCC3)o2)cc1,78*,0.2,152*,1.7,77
O=S(=O)(Nc1cccc2c1ccc1cccn12)c1cccs1,-4,1,-3,1.1,100
COc1ccc(/C=C(\C#N)C(=O)OCC(=O)Nc2ccc(-c3nc4ccc(C)cc4s3)cc2)cc1,44,0.6,184*,4.5*,115
COc1ccc(NC(=O)Nc2nnc(C(C)C)s2)cc1,12,0.9,69,2.4,130*
Cc1ccccc1CCN(C(=O)Cn1nnc2ccccc21)C(C(=O)NCC1CCCO1)c1nc2ccccc2n1C (stereo not drawn),-3,1,8,1.1,99
CCOc1ccc(-c2ccc(SCc3ccccn3)nn2)cc1,23,0.8,49,1.1,129*
SMILES,FLuc inhib CS,FLuc act counter,APP 5'UTR act,NF-kB neuron act,STAT1 activator
CCOc1ccc(-c2cc(C(=O)OC)[nH]n2)cc1,37,0.6,58,2.7,142*
C/C(N)=C(/C#N)C(=O)COc1ncnc2ccccc12,x,x,6,0.98,105
COc1ccc(NC(=O)c2cc(-c3cccc(OC)c3)on2)cc1,-2,1,6,1.2,112
CCCCCCCC(O)CC(CC1CCCCC1)C(=O)NN (stereo not drawn),-4,1,x,1.4,105
COC(=O)c1ccc(CSCC(=O)Nc2ccccc2)cc1,-2,1,31,1.1,86
CCN(CC)S(=O)(=O)c1cccc(-c2cn3cc(C)ccc3n2)c1,23,0.8,61,1.3,126
O=C1C=C(Nc2ccc(Cl)cc2Cl)CC(c2ccco2)C1 (stereo not drawn),12,0.9,-13,0.89,97
S=C(c1ccc(-c2ccccc2Cl)o1)N1CCCCC1,49,0.5,88,0.95,141*
O=C(CSc1cn(Cc2ccccc2)c2ccccc12)Nc1nccs1,50*,0.5,68,2.7,146*
Brc1ccc(-c2csc(/N=C/N3CCCC3)n2)cc1,3,1,29,1.4,132*
Cc1c(Cl)c(C(=O)NNC(=S)Nc2ccc(F)cc2)nn1C,10,0.9,33,1.7,115
CCOc1ccc2nc(SCC(=O)N(C)C)[nH]c2c1,9,0.9,39,2.5,133*
O=C(Nc1cccc2cccnc12)c1cccc2ccccc12,-7,1.1,3,1,102
S=C(Nc1ccc(N2CCOCC2)cc1)Nc1ccc2snnc2c1,-7,1.1,28,1.2,92
CC(=O)Nc1ccc(N=Nc2c(C)[nH]n(C(N)=S)c2=O)cc1,29,0.7,5,1.5,126
Cc1cc(/C=N/NC(=O)C(=O)NCc2ccccn2)c(C)n1-c1ccccc1,58*,0.4,12,1.7,103
CC(C)n1nnnc1SCC(=O)c1ccc2c(c1)OCCO2,20,0.8,156*,2.2,112
OCCN1CCN(C(=S)Nc2ccc(Oc3ccccc3)cc2)CC1,-2,1,2,1,98
COc1ccc(CC(=O)Nc2ccc3c(c2)CCC3)cc1,2,1,27,1.5,102
Cc1ccc(C=Nc2ccccc2C(N)=O)o1,54*,0.5,76,1,135*
CC(=O)Nc1ccc2c(c1)ncn2-c1ccc(C)cc1,53*,0.5,225*,5.1*,146*
O=C(c1ccc(OC2CCN(Cc3ccccn3)CC2)cc1)N1CCCC(O)C1 (stereo not drawn),-9,1.1,-18,1.1,99
COc1ccc(Oc2nnnn2-c2ccccc2)cc1,-4,1,3,2.1,106
CC1CN(C(=O)Nc2cccc(Cl)c2)C2(CCCCCC2)O1 (stereo not drawn),-6,1.1,15,1.2,98
Cc1cccc(OCC(=O)Nc2ccc(N3CCN(C(=O)c4ccccc4)CC3)cc2)c1,0,1,-9,0.95,91
CC(=O)NC1(C(F)(F)F)NC(=O)N(c2ccc(F)cc2)C1=O (stereo not drawn),-12,1.1,14,1,106
COc1ccc(C(=O)Nc2cccc(OC)c2)cc1,67*,0.3,134,5.8*,120
CC(=O)N1N=C(c2ccc(C)cc2)CC1c1ccco1 (stereo not drawn),-2,1,31,1.8,113
CN(C)Cc1c(-c2ccc(Cl)cc2)nc2ccccn12,16,0.8,65,2.9,141*
O=C(Oc1ccc(-c2cnc3ccccc3n2)cc1)c1ccc(Cl)c([N+](=O)[O-])c1,-2,1,138*,1.8,125
